The target in experiment [1] is Sodium-dependent serotonin transporter (Homo sapiens) (UniProt P31645). Briefly: % Decrease of 5-HT carrier-receptor -bound radioactivity using paroxetine as a radioligand. More on the design: concentration or dose not given beside the values. The method in brief:
(§1)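 Preliminary screen of receptors isolated from rat or pig tissues, run with minor changes to standard procedures. Each compound was tested at a single fixed concentration for each receptor. The read-out was the percent decrease in binding of the named radioligand.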

A short description of experiment [2]: Percent decrease of Endothelin receptor binding using [125I]sarafotoxin. More on the design: concentration or dose not given beside the values.
The target in experiment [3] is GABA-A receptor; anion channel (Homo sapiens) (UniProt P14867+P47870+P18507+P28472+P48169+Q99928+Q9UN88+P34903+O00591+O14764+Q8N1C3+P18505+P78334+P47869+P31644+Q16445). Nature of the experiment: Displacement of muscimol from GABA-A receptor. The experiment is classed as protein-complex assay. The method in brief: as §1
A short description of experiment [4]: % Decrease of Phorbol Diester Receptor -bound radioactivity using PDBU as a radioligand. The arrangement: scale not given: the % may be the effect or the level left. The method in brief: as §1
Experiment [5] has as its target T1, 5-hydroxytryptamine receptor 1A (Homo sapiens) (UniProt P08908).
T1 sequence (whole entry): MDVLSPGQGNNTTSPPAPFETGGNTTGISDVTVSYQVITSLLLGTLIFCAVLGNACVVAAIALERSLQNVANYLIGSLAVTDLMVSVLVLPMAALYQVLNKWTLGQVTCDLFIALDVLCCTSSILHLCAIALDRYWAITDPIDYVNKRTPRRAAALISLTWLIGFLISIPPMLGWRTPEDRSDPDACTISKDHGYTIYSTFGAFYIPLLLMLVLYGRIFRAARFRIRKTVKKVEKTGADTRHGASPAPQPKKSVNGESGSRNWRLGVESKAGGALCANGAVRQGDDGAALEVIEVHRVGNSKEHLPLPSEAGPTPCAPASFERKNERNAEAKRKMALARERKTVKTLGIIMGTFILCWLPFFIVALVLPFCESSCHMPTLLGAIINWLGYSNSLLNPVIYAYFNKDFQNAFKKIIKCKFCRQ
Briefly: Percent decrease in 5-hydroxytryptamine 1A receptor binding using 8-OH-DPAT. The arrangement: concentration or dose not given beside the values. The method in brief: as §1

Experiment [6] has as its target Neuronal acetylcholine receptor (Rattus norvegicus) (UniProt P04757+P09483+P12389+P12390+P12392+P43144+Q9JLB5+P12391+P43143+P20420+Q05941). Briefly: % Decrease of Nicotinic acetylcholine receptor-bound radioactivity using cytisine as a radioligand. The arrangement: scale not given: the % may be the effect or the level left. Format: protein-complex assay. The method in brief: as §1

Experiment [7] deals with Angiotensin II receptor (Homo sapiens) (UniProt P30556+P50052). Nature of the experiment: Percent decrease of Angiotensin II receptor binding. The experiment is classed as protein assay. The arrangement: concentration or dose not given beside the values. The method in brief:
as §1

Experiment [8] deals with Sulfonylurea receptors; K-ATP channels (Homo sapiens) (UniProt Q14654+O60706+Q09428+Q15842). Nature of the experiment: Percent inhibition of glibenclamide binding to K+ channel. The arrangement: concentration or dose not given beside the values. The experiment is classed as protein-complex assay. The method in brief: as §1
Chain of Sulfonylurea receptors; K-ATP channels (Homo sapiens) (O60706 whole entry, looked up): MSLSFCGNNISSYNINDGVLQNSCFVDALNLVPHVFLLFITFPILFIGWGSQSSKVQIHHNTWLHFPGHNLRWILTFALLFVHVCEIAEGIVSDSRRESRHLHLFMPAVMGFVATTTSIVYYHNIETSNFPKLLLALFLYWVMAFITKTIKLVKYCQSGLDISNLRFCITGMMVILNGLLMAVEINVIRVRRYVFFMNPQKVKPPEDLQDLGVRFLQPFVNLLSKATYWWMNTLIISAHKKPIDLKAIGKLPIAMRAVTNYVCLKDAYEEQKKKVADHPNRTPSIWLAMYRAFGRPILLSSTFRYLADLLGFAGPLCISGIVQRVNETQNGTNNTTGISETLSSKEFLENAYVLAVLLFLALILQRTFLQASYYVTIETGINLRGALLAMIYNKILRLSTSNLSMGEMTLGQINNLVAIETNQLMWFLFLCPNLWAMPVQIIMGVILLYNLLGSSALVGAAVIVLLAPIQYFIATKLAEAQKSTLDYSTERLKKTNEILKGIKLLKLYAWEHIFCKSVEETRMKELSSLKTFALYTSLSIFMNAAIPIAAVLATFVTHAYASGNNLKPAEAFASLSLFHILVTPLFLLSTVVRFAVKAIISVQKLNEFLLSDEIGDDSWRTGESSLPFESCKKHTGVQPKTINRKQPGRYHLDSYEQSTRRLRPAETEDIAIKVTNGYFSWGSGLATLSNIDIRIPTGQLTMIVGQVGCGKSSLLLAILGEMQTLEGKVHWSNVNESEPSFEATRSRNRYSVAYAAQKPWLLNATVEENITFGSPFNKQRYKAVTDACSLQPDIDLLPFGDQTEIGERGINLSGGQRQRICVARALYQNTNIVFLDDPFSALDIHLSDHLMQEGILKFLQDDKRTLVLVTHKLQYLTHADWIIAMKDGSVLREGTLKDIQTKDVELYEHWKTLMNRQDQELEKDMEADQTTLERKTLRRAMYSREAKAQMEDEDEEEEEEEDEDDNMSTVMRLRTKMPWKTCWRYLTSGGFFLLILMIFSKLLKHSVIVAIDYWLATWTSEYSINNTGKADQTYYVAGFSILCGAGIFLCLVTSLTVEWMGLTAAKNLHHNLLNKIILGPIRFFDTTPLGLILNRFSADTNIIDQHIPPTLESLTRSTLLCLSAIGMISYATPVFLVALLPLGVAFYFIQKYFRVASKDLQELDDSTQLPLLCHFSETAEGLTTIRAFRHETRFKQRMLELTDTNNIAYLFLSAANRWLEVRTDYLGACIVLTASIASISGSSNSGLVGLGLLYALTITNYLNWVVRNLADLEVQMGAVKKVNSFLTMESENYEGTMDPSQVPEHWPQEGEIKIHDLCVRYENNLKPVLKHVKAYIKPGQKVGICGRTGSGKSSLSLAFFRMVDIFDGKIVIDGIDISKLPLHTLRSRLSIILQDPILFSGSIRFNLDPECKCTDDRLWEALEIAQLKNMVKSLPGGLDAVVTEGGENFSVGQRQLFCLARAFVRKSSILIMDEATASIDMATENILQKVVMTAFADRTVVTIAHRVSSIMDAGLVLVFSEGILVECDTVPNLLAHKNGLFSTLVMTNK
Chain of Sulfonylurea receptors; K-ATP channels (Homo sapiens) (Q09428 whole entry, looked up): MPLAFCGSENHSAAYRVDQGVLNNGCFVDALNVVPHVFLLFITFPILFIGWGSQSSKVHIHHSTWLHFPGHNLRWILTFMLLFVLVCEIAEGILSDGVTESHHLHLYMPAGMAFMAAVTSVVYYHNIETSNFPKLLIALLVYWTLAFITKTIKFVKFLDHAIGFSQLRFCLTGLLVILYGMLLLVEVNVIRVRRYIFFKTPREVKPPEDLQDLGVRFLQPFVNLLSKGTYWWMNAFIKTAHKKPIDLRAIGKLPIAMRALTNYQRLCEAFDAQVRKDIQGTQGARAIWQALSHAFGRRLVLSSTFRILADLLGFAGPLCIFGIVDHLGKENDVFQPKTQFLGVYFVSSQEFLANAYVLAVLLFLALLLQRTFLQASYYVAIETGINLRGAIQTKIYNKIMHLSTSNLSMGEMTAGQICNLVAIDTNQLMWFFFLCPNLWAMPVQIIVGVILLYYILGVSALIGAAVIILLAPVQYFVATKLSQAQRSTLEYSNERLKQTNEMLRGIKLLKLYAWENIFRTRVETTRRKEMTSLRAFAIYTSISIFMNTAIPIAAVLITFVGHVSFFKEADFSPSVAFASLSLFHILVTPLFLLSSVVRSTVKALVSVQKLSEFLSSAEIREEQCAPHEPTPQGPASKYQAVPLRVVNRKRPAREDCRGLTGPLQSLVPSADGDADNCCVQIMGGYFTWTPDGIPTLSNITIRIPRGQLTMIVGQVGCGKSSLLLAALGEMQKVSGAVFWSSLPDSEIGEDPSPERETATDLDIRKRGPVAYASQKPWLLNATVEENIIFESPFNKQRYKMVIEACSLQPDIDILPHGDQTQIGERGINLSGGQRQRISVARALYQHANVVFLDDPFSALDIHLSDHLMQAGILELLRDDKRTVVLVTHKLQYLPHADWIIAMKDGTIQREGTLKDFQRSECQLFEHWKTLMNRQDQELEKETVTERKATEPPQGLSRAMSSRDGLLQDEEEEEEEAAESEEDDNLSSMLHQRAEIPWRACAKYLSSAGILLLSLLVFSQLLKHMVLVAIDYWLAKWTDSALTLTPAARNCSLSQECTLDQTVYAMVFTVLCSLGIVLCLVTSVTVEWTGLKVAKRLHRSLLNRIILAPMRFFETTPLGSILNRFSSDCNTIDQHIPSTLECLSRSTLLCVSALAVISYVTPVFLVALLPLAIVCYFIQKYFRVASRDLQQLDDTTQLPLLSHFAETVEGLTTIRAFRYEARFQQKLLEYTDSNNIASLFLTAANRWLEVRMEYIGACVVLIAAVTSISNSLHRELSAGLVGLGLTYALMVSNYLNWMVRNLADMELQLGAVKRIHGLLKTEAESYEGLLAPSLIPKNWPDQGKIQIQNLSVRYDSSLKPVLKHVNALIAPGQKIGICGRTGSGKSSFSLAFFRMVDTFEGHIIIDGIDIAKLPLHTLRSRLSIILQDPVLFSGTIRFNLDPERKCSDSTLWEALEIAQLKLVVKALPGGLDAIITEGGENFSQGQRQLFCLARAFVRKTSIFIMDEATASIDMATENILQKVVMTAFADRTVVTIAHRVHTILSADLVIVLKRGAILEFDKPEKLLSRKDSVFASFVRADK
Chain of Sulfonylurea receptors; K-ATP channels (Homo sapiens) (Q14654 whole entry, looked up): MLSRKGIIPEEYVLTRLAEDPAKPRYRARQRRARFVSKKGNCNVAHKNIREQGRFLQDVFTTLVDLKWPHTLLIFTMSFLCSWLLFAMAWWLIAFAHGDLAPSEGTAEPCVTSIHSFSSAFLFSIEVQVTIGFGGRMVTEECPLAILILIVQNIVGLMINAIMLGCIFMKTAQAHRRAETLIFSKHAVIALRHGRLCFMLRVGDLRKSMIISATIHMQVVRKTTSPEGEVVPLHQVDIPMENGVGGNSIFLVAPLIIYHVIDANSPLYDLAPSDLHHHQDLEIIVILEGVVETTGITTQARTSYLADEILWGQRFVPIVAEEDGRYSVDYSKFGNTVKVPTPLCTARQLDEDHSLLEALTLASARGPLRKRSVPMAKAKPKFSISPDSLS
Chain of Sulfonylurea receptors; K-ATP channels (Homo sapiens) (Q15842 whole entry, looked up): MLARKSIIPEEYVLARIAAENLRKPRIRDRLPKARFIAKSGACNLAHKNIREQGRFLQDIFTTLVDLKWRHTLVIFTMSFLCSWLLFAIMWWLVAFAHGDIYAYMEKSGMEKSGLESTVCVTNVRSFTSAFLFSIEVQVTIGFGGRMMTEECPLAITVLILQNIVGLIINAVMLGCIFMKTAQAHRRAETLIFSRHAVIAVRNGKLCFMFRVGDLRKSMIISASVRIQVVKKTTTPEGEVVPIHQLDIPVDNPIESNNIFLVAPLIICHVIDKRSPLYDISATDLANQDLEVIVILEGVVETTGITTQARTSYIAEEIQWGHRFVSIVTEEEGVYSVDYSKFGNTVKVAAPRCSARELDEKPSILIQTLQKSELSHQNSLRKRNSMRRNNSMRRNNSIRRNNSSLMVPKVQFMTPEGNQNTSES
The target in experiment [9] is Glutamate [NMDA] receptor (Homo sapiens) (UniProt Q05586+Q12879+Q13224+O15399+O60391+Q14957+Q8TCU5). Nature of the experiment: Percent decrease of N-methyl-D-aspartate glutamate receptor binding using MK-801. Format: protein-complex assay. More on the design: concentration or dose not given beside the values. The method in brief:
as §1

The target in experiment [10] is T2, Muscarinic acetylcholine receptor M1 (Homo sapiens) (UniProt P11229).
T2 sequence (whole entry): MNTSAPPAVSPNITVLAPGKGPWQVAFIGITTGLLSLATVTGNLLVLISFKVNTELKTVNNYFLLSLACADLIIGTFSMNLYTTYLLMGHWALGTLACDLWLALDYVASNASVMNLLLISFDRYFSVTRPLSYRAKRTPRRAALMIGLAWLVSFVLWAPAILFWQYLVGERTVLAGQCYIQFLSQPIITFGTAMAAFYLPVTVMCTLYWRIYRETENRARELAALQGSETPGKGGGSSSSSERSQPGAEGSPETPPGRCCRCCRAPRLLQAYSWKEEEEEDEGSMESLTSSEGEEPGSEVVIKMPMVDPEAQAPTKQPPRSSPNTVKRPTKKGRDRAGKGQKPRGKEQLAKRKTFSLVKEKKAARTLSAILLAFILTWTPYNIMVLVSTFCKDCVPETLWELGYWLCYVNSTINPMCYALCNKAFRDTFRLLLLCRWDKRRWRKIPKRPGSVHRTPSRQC
Nature of the experiment: Percent decrease of Muscarinic acetylcholine receptor M1 binding using pirenzepine. The arrangement: scale not given: the % may be the effect or the level left. The method in brief: as §1

In experiment [11] the target is Adrenergic receptor alpha-1 (Homo sapiens) (UniProt P35348+P25100+P35368). Briefly: Percent decrease in Alpha-1 adrenergic receptor binding using prazosin. Format: protein assay. The method in brief:
as §1

Experiment [12] concerns the target D(2) dopamine receptor (Rattus norvegicus) (UniProt P61169). Nature of the experiment: Percent decrease in Dopamine receptor D2 binding using spiperone. The arrangement: scale not given: the % may be the effect or the level left. The method in brief: as §1
Experiment [13] deals with T3, Glutamate receptor ionotropic AMPA (Homo sapiens) (UniProt P48058+P42263+P42262+P42261). Nature of the experiment: Percent decrease of Quisqualate receptor binding using AMPA. More on the design: scale not given: the % may be the effect or the level left. The experiment is classed as protein-complex assay. The method in brief: as §1
For experiment [14], the target named is Serotonin 2 (5-HT2) receptor (Rattus norvegicus) (UniProt P30994+P08909+P14842). Briefly: (§2) Percent decrease in 5-hydroxytryptamine 2 receptor binding using ketanserin. The experiment is classed as protein assay. More on the design: scale not given: the % may be the effect or the level left. The method in brief:
as §1

The target of experiment [15] is T4, Adenosine receptor A1 (Homo sapiens) (UniProt P30542).
T4 sequence (whole entry): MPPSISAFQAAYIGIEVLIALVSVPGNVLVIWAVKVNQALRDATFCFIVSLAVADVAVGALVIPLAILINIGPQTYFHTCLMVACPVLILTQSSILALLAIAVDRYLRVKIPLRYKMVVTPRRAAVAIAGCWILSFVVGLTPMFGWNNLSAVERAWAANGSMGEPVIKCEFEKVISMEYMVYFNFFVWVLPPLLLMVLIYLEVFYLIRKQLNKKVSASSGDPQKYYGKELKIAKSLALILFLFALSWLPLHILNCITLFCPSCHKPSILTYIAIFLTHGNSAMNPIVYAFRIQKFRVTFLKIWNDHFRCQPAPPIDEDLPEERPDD
Briefly: Percent decrease in adenosine-A1-receptor binding using CPDPX. The arrangement: scale not given: the % may be the effect or the level left. The method in brief: as §1

A short description of experiment [16]: % Decrease of adenosine carrier-receptor -bound radioactivity using NBTI as a radioligand. The arrangement: concentration or dose not given beside the values. The method in brief:
as §1

Experiment [17] is described as follows: Percent decrease in Bradykinin receptor binding. More on the design: concentration or dose not given beside the values. The method in brief: as §1
Experiment [18] addresses T3, Glutamate receptor ionotropic AMPA (Homo sapiens). Briefly: Percent decrease in Quisqualate receptor binding using AMPA. Format: protein-complex assay. The arrangement: scale not given: the % may be the effect or the level left. The method in brief:
as §1

Experiment [19] addresses D(1A) dopamine receptor (Rattus norvegicus) (UniProt P18901). Briefly: Percent decrease in Dopamine receptor D1 binding using SCH-23390. The arrangement: scale not given: the % may be the effect or the level left.
The target of experiment [20] is T4, Adenosine receptor A1 (Homo sapiens). Nature of the experiment: Percent decrease in Adenosine A1 receptor binding using CPDPX. More on the design: scale not given: the % may be the effect or the level left.
Experiment [21] addresses D(1A) dopamine receptor (Rattus norvegicus, UniProt P18901). Nature of the experiment: Binding affinity against Dopamine receptor D1 of rat striatal receptor using [3H]SCH-23390. The method in brief: (§3)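 Rat striatal receptor preparations were used, with [3H]SCH23390 for D1, [3H]spiperone for D2 and [3H]RP62203 for 5-HT2. Ki ([…]) was derived from competitive displacement of the radioligand, with n = 3–7.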

Experiment [22] deals with Serotonin 2 (5-HT2) receptor (Rattus norvegicus, UniProt P30994+P08909+P14842). Briefly: Binding affinity against 5-hydroxytryptamine 2 receptor in rat striatum using [3H]-RP62203. The experiment is classed as tissue-based.
Experiment [23] has as its target D(2) dopamine receptor (Rattus norvegicus, UniProt P61169). Nature of the experiment: Binding affinity against Dopamine receptor D2 of rat striatal mambranes using [3H]spiperone. The method in brief: as §3
In experiment [24] the target is Serotonin 2 (5-HT2) receptor (Homo sapiens) (UniProt P41595+P28223+P28335). The description is as §2. The arrangement: scale not given: the % may be the effect or the level left. The experiment is classed as protein assay. The method in brief: as §1
Experiment [25] can be described thus: Percent decrease in Dopamine receptor D2 binding using spiperone. More on the design: scale not given: the % may be the effect or the level left.

What is called Ki is the equilibrium dissociation constant of an inhibitor or competing ligand from its target.

Chain of Sodium-dependent serotonin transporter (Homo sapiens) (P31645 whole entry, looked up): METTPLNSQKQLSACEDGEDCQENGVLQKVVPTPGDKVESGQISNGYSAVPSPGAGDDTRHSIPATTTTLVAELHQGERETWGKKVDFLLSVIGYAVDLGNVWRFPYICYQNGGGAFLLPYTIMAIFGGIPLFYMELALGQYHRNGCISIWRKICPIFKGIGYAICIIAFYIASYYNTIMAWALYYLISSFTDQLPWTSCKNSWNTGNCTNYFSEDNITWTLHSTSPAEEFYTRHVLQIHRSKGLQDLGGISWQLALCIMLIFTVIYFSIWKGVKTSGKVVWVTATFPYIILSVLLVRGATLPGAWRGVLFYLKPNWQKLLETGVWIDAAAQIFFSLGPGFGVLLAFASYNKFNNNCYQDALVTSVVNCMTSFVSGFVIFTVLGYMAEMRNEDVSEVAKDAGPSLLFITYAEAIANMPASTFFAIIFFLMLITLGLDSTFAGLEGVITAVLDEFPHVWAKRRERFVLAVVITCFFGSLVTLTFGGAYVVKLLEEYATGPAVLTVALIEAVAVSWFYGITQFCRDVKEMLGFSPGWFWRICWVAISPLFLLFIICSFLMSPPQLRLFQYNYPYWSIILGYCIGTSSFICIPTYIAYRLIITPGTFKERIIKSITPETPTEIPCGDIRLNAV
Chain of D(1A) dopamine receptor (P18901 whole entry): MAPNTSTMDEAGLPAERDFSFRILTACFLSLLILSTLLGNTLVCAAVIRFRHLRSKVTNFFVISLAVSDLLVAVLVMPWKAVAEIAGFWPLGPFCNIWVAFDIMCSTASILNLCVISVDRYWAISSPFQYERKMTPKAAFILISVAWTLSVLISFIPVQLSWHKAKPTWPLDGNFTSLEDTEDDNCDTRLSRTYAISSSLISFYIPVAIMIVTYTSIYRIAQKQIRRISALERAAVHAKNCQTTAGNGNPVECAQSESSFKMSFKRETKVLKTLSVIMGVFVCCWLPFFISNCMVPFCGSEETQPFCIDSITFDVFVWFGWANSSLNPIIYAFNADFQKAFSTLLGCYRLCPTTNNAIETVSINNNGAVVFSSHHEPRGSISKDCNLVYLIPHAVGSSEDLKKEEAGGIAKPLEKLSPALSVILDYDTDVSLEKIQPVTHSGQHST
Chain of D(1A) dopamine receptor (Rattus norvegicus) (P18901 whole entry, looked up): as the sequence (P18901 whole entry) above

For the molecule `C[N+]12CCc3c([nH]c4ccccc34)C1c1[nH]c3ccccc3c1CC2` (configuration not stated), the Activity was -33% in experiment [1]; 0% in [2]; -4% in experiment [3]; -17% in [4]; -3% in [5]; 3% in [6]. Besides, the Activity was -3% in [7]; 6% in [8]; -20% in experiment [9]; -15% in [10]; -22% in [12]; 11% in [13]. Besides, the Activity was -32% in experiment [14], 11% in experiment [15], 7% in [16] and -4% in experiment [17]. The Decrease in experiment [11] is -64%.

`CN1CCc2c([nH]c3ccccc23)Cc2[nH]c3ccccc3c2CC1`: the Activity is 0% in experiment [18]; -13% in experiment [1]; 0% in experiment [2]; -4% in experiment [3]; -5% in experiment [4]; -25% in experiment [5]. In addition, the Activity is -95% in [19]; -7% in experiment [6]; 9% in [7]; 0% in [8]; -56% in [9]; -14% in experiment [10]. Moreover, the Activity in experiment [20] was -6%; in [24], -80%; in experiment [25], -95%; in experiment [16], -11%; in experiment [17], -21%. Moreover, the Ki in experiment [21] is 9.6 nM; in experiment [22], 180 nM; in [23], 79 nM.

`COc1cc2c(cc1OC)Cc1[nH]c3ccccc3c1CCN(C)CC2`: the Activity is -8% in experiment [18]; -2% in experiment [1]; 1% in experiment [2]; -23% in [3]; -1% in [4]; -22% in experiment [5]. Besides, the Activity is -82% in experiment [19]; -10% in experiment [6]; 9% in experiment [7]; 1% in experiment [8]; -44% in experiment [9]; -22% in experiment [10]. Also, the Activity in experiment [20] was 3%; in experiment [24], -67%; in [25], -77%; in [16], -9%; in experiment [17] it was -19%. Further, the Ki in [21] worked out at 91 nM; in [22] it was 960 nM; in experiment [23] it was 730 nM.
